Laboratory results from ChEMBL document CHEMBL4433237, “6,6'-Dihydroxythiobinupharidine as a poison of human type II topoisomerases” (Bioorg Med Chem Lett, 2019).
Active and inactive are the calls of the source. The rule behind the calls is not given here.

Key:
[1] = target: DNA topoisomerase 2-alpha (Homo sapiens) (UniProt P11388); experiment: Poison activity at recombinant human topoisomerase-2alpha expressed in Saccharomyces cerevisiae assessed as rate of DNA ligation time at 0 to 500 uM incubated for 6 mins by agarose gel electrophoresis method (reference value: 12.5 sec)
[2] = target: DNA topoisomerase 2-alpha (Homo sapiens) (UniProt P11388); experiment: (§1) Covalent poison activity at recombinant human topoisomerase-2alpha expressed in Saccharomyces cerevisiae assessed as decrease in pBR322 DNA cleavage up to 1000 uM using supercoiled pBR322 DNA as substrate incubated for 6 mins and measured after 30 mins in presence of glutathione by ethidium bromide staining based agarose gel electrophoresis method relative to control
[3] = target: DNA topoisomerase 2-alpha (Homo sapiens) (UniProt P11388); experiment: (§2) Inhibition of recombinant human topoisomerase-2alpha expressed in Saccharomyces cerevisiae assessed as increase in double-stranded DNA cleavage at 500 uM using supercoiled pBR322 DNA as substrate incubated for 6 mins measured after 30 mins in presence of EDTA by ethidium bromide staining based agarose gel electrophoresis method relative to control
Procedure, shortened: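 Human topoisomerase IIα, plasmid DNA and 500 μM compound. After reaction, mixtures treated with 25 mM EDTA before SDS to remove active-site Mg2+, versus reactions stopped with SDS before EDTA. Cleavage read on ethidium bromide-stained agarose gel. Two independent experiments.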

[4] = target: DNA topoisomerase 2-beta (Homo sapiens) (UniProt Q02880); experiment: as §2, with “topoisomerase-2beta” for “topoisomerase-2alpha”, “0 to 1000” for “500”, “mins” for “mins in presence of EDTA”
Procedure, shortened: (§3)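 Human topoisomerase IIα or IIβ with negatively supercoiled plasmid. Cleavage trapped with SDS. Supercoiled, nicked and linear forms resolved on ethidium bromide-stained agarose gels. Cleavage normalized to linear standards set to 100%. Three independent experiments.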

[5] = target: DNA topoisomerase 2-alpha (Homo sapiens) (UniProt P11388); experiment: Poison activity at recombinant human topoisomerase-2alpha expressed in Saccharomyces cerevisiae assessed as stabilization of DNA-enzyme cleavage complex at 500 uM using supercoiled pBR322 DNA as substrate incubated for 10 mins and measured after 0 to 240 mins by ethidium bromide staining based agarose gel electrophoresis method
DNA = experiment: Induction of DNA cleavage in supercoiled pBR322 DNA at 500 uM incubated for 6 mins measured after 30 mins by ethidium bromide staining based agarose gel electrophoresis method relative to control; format: nucleic-acid assay; conditions: Escherichia coli
Procedure, shortened: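 Control with enzyme omitted: 500 μM compound incubated with plasmid DNA alone under DNA cleavage assay conditions. Products resolved on ethidium bromide-stained agarose gel. Two independent experiments.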

[6] = target: DNA topoisomerase 2-alpha (Homo sapiens) (UniProt P11388); experiment: as §1, with “ascorbic acid” for “glutathione”
Homo sapiens [7] = organism: Homo sapiens; experiment: (§4) Covalent poison activity at recombinant human N-terminal topoisomerase-2alpha C-terminal domain deletion mutant expressed in Saccharomyces cerevisiae assessed as increase in pBR322 DNA cleavage at 0 to 1000 uM using supercoiled pBR322 DNA as substrate incubated for 6 mins and measured after 30 mins by ethidium bromide staining based agarose gel electrophoresis method relative to control
Procedure, shortened: (§5)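 Plasmid cleavage with topoisomerase IIα truncations: C-terminal deletion construct keeping the N-terminal portion or catalytic core, residues 431–1193, lacking both N- and C-terminal domains. Compound at 0–1000 μM. Cleavage complexes trapped with SDS. Negatively supercoiled, nicked and linear forms resolved on ethidium bromide-stained agarose gels. Cleavage normalized to linear standards set to 100%.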

[8] = target: DNA topoisomerase 2-alpha (Homo sapiens) (UniProt P11388); experiment: as §1, with “dithiothreitol” for “glutathione”
Homo sapiens [9] = organism: Homo sapiens; experiment: as §4, with “human” for “human N-terminal”, “topoisomerase-2alpha N- and” for “topoisomerase-2alpha”, “mutant” for “mutant expressed in Saccharomyces cerevisiae”; procedure, shortened: as §5
[10] = target: DNA topoisomerase 2-alpha (Homo sapiens) (UniProt P11388); experiment: as §2, with “0 to 1000” for “500”, “mins” for “mins in presence of EDTA”; procedure, shortened: as §3
[11] = target: DNA topoisomerase 2-alpha (Homo sapiens) (UniProt P11388); experiment: (§6) Poison activity at recombinant human topoisomerase-2alpha expressed in Saccharomyces cerevisiae assessed as enzyme inactivation time by measuring increase in double-stranded DNA cleavage at 500 uM using supercoiled pBR322 DNA as substrate preincubated for 120 sec followed by substrate addition incubated for 6 mins and measured after 30 mins by ethidium bromide staining based agarose gel electrophoresis method relative to control
Procedure, shortened: (§7)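 500 μM compound preincubated with topoisomerase IIα for varying times before DNA addition. Double-stranded breaks measured and expressed relative to the zero-time level set to 1.0. Three independent experiments.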

[12] = target: DNA topoisomerase 2-alpha (Homo sapiens) (UniProt P11388); experiment: as §6, with “as” for “as enzyme inactivation time by measuring”; procedure, shortened: as §7
Homo sapiens [13] = organism: Homo sapiens; experiment: as §4, with “human” for “human N-terminal”, “topoisomerase-2alpha N- and” for “topoisomerase-2alpha”, “mutant” for “mutant expressed in Saccharomyces cerevisiae”, “50” for “0 to 1000”
Procedure, shortened: (§8)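 Enzyme is a human topoisomerase IIα catalytic core (residues 431–1193) lacking the N- and C-terminal domains. Negatively supercoiled plasmid is the substrate. Double-stranded breaks are read as linear plasmid on ethidium bromide-stained agarose gels and compared with a linear standard. Values are means ± SD of three independent experiments.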

Homo sapiens [14] = organism: Homo sapiens; experiment: as §4, with “human” for “human N-terminal”, “topoisomerase-2alpha N- and” for “topoisomerase-2alpha”, “mutant” for “mutant expressed in Saccharomyces cerevisiae”, “100” for “0 to 1000”; procedure, shortened: as §8

DNA topoisomerase 2-alpha (Homo sapiens), sequence (P11388 whole entry, the tested form may be a part): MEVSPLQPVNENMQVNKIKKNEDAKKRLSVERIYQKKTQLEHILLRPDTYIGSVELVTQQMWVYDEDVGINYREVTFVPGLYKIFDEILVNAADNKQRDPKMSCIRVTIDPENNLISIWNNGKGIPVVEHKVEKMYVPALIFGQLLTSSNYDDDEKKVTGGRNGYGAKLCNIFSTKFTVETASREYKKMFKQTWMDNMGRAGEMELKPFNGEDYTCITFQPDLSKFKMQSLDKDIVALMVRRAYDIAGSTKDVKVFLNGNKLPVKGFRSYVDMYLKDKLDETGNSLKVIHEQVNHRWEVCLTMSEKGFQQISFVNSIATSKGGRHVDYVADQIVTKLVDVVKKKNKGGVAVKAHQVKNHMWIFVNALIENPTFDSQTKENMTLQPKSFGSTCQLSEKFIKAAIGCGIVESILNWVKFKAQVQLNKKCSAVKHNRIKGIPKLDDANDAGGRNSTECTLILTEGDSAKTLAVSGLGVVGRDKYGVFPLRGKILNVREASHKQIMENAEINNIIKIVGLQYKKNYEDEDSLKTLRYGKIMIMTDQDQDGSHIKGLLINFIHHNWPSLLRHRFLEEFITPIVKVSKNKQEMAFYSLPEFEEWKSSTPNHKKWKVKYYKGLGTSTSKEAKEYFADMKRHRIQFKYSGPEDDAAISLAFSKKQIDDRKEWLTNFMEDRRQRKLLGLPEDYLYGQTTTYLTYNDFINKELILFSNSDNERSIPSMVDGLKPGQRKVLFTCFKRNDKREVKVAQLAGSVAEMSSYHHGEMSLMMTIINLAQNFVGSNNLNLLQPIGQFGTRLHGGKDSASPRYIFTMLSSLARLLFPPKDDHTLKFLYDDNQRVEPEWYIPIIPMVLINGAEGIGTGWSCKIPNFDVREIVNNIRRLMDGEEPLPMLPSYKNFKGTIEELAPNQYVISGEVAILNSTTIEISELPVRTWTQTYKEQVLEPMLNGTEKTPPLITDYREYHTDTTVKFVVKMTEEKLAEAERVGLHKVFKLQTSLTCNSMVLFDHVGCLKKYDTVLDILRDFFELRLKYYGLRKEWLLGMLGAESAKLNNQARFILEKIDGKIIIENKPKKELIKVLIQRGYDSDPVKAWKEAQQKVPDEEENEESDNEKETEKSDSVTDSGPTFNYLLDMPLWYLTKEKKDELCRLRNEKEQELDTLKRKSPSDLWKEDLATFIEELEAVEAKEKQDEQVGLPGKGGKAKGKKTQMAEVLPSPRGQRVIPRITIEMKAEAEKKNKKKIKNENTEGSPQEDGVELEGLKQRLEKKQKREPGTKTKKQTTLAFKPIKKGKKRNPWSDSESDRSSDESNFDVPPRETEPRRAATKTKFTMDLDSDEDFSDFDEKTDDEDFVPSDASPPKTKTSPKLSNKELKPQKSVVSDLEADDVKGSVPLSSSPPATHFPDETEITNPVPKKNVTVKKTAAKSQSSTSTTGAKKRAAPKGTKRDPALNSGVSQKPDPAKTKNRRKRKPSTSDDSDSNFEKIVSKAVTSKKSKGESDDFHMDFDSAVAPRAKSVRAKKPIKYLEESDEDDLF
DNA topoisomerase 2-beta (Homo sapiens), sequence (Q02880 whole entry): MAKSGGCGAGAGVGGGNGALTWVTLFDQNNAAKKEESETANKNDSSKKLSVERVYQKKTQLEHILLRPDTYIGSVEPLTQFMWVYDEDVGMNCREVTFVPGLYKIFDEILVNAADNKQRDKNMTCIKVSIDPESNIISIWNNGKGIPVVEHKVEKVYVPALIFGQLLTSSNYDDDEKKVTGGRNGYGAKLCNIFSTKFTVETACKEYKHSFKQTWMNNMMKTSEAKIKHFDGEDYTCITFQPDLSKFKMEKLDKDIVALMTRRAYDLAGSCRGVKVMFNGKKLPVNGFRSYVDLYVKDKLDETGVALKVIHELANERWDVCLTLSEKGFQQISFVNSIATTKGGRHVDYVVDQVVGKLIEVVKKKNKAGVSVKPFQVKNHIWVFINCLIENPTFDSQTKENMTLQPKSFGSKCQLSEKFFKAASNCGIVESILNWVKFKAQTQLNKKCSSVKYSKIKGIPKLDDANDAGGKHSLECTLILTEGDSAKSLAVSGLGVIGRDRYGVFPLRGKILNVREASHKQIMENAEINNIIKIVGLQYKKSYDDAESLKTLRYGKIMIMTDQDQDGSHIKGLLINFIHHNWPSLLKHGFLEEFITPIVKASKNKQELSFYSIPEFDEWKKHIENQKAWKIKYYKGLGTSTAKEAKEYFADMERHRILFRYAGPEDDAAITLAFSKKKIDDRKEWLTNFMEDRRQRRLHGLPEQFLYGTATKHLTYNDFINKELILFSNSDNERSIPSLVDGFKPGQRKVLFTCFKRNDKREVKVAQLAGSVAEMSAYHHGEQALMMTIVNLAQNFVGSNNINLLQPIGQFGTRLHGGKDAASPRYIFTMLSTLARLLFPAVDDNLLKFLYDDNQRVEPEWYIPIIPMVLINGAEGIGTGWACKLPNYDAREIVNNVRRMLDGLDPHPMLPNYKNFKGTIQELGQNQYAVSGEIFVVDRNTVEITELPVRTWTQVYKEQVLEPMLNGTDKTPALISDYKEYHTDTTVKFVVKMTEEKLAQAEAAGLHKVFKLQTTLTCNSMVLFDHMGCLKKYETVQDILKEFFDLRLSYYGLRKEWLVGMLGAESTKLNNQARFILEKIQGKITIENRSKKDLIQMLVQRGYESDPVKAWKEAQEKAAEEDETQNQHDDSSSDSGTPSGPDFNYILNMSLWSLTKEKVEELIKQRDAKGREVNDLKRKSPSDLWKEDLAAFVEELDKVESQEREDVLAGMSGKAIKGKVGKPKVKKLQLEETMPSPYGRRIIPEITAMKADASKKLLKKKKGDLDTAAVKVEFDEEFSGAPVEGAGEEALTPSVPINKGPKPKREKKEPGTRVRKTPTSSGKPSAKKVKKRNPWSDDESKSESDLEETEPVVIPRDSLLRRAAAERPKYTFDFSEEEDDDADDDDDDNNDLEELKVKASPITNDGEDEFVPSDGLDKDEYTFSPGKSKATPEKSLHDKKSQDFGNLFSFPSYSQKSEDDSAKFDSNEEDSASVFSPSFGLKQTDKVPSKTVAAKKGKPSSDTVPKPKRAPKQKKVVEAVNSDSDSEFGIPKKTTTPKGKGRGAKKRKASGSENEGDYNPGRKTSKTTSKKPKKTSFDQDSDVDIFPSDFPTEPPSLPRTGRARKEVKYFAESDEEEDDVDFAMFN

| SMILES | T1/2 [1] [s] | Activity [2] | inhibition [3] | fold change (FC) [4] | Activity [5] | Activity (DNA) | Activity [6] | Activity (Homo sapiens [7]) | Activity [8] | Activity (Homo sapiens [9]) | fold change (FC) [10] | T1/2 [11] [s] | inhibition [12] [%] | Activity (Homo sapiens [13]) | Activity (Homo sapiens [14]) |
| --- | --- | --- | --- | --- | --- | --- | --- | --- | --- | --- | --- | --- | --- | --- | --- |
| C[C@@H]1CC[C@@H](c2ccoc2)N2[C@H]1CC[C@@]1(CS[C@@]3(CC[C@H]4[C@H](C)CC[C@@H](c5ccoc5)N4[C@@H]3O)C1)[C@H]2O | 11 | inactive | inactive | 3 | Active | inactive | inactive | Active | inactive | inactive | 8 | 30 | 100 |  |  |
| COc1cc([C@@H]2c3cc4c(cc3[C@@H](O[C@@H]3O[C@@H]5CO[C@@H](C)O[C@H]5[C@H](O)[C@H]3O)[C@H]3COC(=O)[C@H]23)OCO4)cc(OC)c1O |  |  |  |  |  |  |  |  |  |  |  |  |  | Active | Active |
